Data on five compounds can be found in ChEMBL document CHEMBL1649261, “Pharmacodynamic profile of tigecycline against methicillin-resistant Staphylococcus aureus in an experimental pneumonia model” (Antimicrob Agents Chemother, 2009).

Values after ≈ are worked out from the molar mass of the structure shown.

What all share (assay type): functional
In assay [1] the test system is Staphylococcus aureus. Description: Antibacterial activity against community-acquired methicillin-resistant Staphylococcus aureus 144 by microdilution method. Put shortly:
(§1)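 Tigecycline MIC measured in triplicate by broth microdilution following CLSI guidelines. Isolates were stored at −80°C in skim milk and subcultured twice on blood agar before testing.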
On the technique in general: In broth dilution the organism is exposed to a series of concentrations in liquid medium.

Assay [2] has as its system Staphylococcus aureus. The experiment in a line: Antibacterial activity against methicillin-susceptible Staphylococcus aureus ATCC 29213 by microdilution method. Put shortly: as §1
For assay [3], the system named is Staphylococcus aureus. Description: Antibacterial activity against hospital-acquired methicillin-resistant Staphylococcus aureus 152 by microdilution method. Put shortly: as §1
Assay [4] concerns Staphylococcus aureus. Description: Antibacterial activity against community-acquired methicillin-resistant Staphylococcus aureus 147 by microdilution method. Put shortly:
as §1

Assay [5] deals with Staphylococcus aureus. Description: Antibacterial activity against community-acquired methicillin-resistant Staphylococcus aureus 156 by microdilution method. Put shortly:
as §1

The subject of assay [6] is Staphylococcus aureus. The experiment in a line: Antibacterial activity against hospital-acquired methicillin-resistant Staphylococcus aureus 56 by microdilution method. Put shortly: as §1

The MIC is the least concentration at which growth counts as inhibited. Low values mean inhibition by little substance, high ones a need for much substance. On to `CC[C@H]1OC(=O)[C@H](C)[C@@H](O[C@H]2C[C@@](C)(OC)[C@@H](O)[C@H](C)O2)[C@H](C)[C@@H](O[C@@H]2O[C@H](C)C[C@H](N(C)C)[C@H]2O)[C@](C)(O)C[C@@H](C)C(=O)[C@H](C)[C@@H](O)[C@]1(C)O` [ERYTHROMYCIN], for which the MIC is over 32 µg/mL in the assay with Staphylococcus aureus [1]; 1 µg/mL (≈ 1.36 µM) against Staphylococcus aureus [2]; 1 µg/mL (≈ 1.36 µM) with Staphylococcus aureus [3]; over 32 µg/mL against Staphylococcus aureus [4]; over 32 µg/mL against Staphylococcus aureus [5]; 32 µg/mL (≈ 43.6 µM) with Staphylococcus aureus [6].

With `C[C@H]1COc2c(N3CCN(C)CC3)c(F)cc3c(=O)c(C(=O)O)cn1c23.C[C@H]1COc2c(N3CCN(C)CC3)c(F)cc3c(=O)c(C(=O)O)cn1c23.O` [LEVOFLOXACIN], the MIC is 0.5 µg/mL with Staphylococcus aureus [1]; 0.25 µg/mL in the assay with Staphylococcus aureus [2]; 0.25 µg/mL with Staphylococcus aureus [3]; 8 µg/mL in the assay with Staphylococcus aureus [4]; 0.25 µg/mL against Staphylococcus aureus [6].

Regarding `C[C@H]1c2cccc(O)c2C(=O)C2=C(O)[C@]3(O)C(=O)C(C(N)=O)=C(O)[C@@H](N(C)C)[C@@H]3[C@@H](O)[C@@H]21.O` [DOXYCYCLINE], the MIC against Staphylococcus aureus [1] was determined as 0.5 µg/mL; in the assay with Staphylococcus aureus [2], 0.5 µg/mL; against Staphylococcus aureus [3], 0.5 µg/mL; in the assay on Staphylococcus aureus [4] it was 2 µg/mL; against Staphylococcus aureus [6], 8 µg/mL.

Regarding `CCC[C@@H]1C[C@@H](C(=O)N[C@@H]([C@H]2O[C@H](SC)[C@H](O)[C@@H](O)[C@H]2O)[C@H](C)Cl)N(C)C1` [CLINDAMYCIN], the MIC against Staphylococcus aureus [1] is over 16 µg/mL; against Staphylococcus aureus [2], 0.125 µg/mL (≈ 0.294 µM); against Staphylococcus aureus [3], 0.125 µg/mL (≈ 0.294 µM); against Staphylococcus aureus [4] it was 0.125 µg/mL (≈ 0.294 µM); in the assay on Staphylococcus aureus [5], at most 0.5 µg/mL; in the assay on Staphylococcus aureus [6], 0.25 µg/mL (≈ 0.588 µM).

Consider `CC(=O)NC[C@H]1CN(c2ccc(N3CCOCC3)c(F)c2)C(=O)O1` [LINEZOLID], for which the lowest concentration to inhibit growth in the assay with Staphylococcus aureus [6] (MIC) was 8 µg/mL (≈ 23.7 µM).
